Scp1 inh: blocks human Scp-1 phosphatase activity; Recombinant Scp1, phosphopeptide, malachite green phosphate absorbance; Q9GZU7; actives 0.88% (n = 340,000); inhibition, % at 20 µM;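 active = inhibition above about 50% at 20 µM, limit read from the data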
Target sequence (Q9GZU7 76-261 limits assumed): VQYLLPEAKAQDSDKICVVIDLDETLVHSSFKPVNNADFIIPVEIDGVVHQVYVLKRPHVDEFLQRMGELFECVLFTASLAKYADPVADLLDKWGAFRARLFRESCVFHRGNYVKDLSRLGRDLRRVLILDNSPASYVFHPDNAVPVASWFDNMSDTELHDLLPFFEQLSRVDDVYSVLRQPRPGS
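assay system = SCP-1 phosphatase catalytic domain, residues 76-261 | buffer or medium = 50 mM Tris acetate pH 5.5, 0.005% Tween-20, 10 mM MgCl2 | incubation = enzyme reaction 45 min at room temperature, colour 5 min, stabilisation 30 min | signal = Phosphate-binding colour reagent, absorbance read at 630 nm | measure = % inhibition at 20 µM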
STEP block: STEP (human) phosphatase inhibition; recombinant STEP, OMFP fluorogenic substrate, fluorescence; inhibition, % at 20 µM; actives 0.25% (n = 360,000); AID 588621;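 active = inhibition at 20 µM, scaled per plate between control wells, above about 37%, limit read from the data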
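Material: STEP (striatal-enriched tyrosine phosphatase) enzyme, cell-free; Compound dosing: 20 µM single dose in 1% DMSO; Technique: fluorescence read at 480 nm ex / 540 nm em; Times: reaction 20 min, ambient temperature; Medium: 50 mM Bis-Tris pH 6.0 with 2.5 mM DTT and 0.005% Tween 20; Also added: OMFP at 25 µM.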
rCAG binder: molecules binding r(CAG) RNA repeats; r(CAG) RNA repeat, TO-PRO-1 dye displacement fluorescence; inhibition, % at 3 µM; actives 1.3% (n = 370,000);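 active = inhibition above the plate cutoff, the mean of all test compounds on that plate plus 3 SD, cut at about 35% in these data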;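 also: higher means more dye released from RNA so lower well fluorescence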
NadD block: inhibitors of Staphylococcus aureus NadD | actives 0.78% (n = 360,000) | AID 602399 | inhibition, % at 20 µM | purified NadD enzyme, colorimetric absorbance read-out; in the data active = inhibition above about 26%
LMPTP inh: LMPTP (human) inhibition | P24666 | recombinant LMPTP-A, OMFP fluorogenic substrate, fluorescence intensity | inhibition, % at 20 µM | actives 0.22% (n = 360,000);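 active = compounds that cut the enzyme signal by at least half of the control window in the single-dose screen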
Target sequence (P24666 whole entry, looked up): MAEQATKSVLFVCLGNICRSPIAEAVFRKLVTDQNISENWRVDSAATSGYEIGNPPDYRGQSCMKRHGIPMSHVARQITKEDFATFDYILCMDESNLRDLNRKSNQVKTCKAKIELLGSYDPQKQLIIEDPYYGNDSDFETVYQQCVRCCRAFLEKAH
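Material: LMPTP-A; amount: 0.625 nM enzyme; doses: single 20 µM dose; times: reaction 50 min, room temperature, dark; technique: fluorescence intensity of OMFP turnover product; benchmarks: no-enzyme and uninhibited controls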
rCAG binder conf: r(CAG) RNA repeat binding, confirmation. TO-PRO-1 dye displacement fluorescence. shares compounds with rCAG binder. inhibition, % at 3 µM. actives 70% (n = 4,300);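 active = inhibition above a per-plate cutoff, the mean inhibition of sample wells plus 3 SD, cut at about 35% in these data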;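 also: loss of TO-PRO-1 fluorescence as compound displaces dye from 1x1 AA loop RNA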
DNA CAG counter: counter-screen for rCAG RNA binders: DNA CAG dye complex inhibitors. inhibition, % at 3 µM. shares compounds with rCAG binder. actives 94% (n = 4,300). d(CAG) DNA oligo TO-PRO-1 dye displacement, fluorescence;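 active = inhibition above its plate's cutoff, the mean test-well inhibition plus 3 SD, cut at about 4.8% in these data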;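 also: hits displace the dye from DNA and so lower well fluorescence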
Hits are given with their value. This is a sample that favours compounds with a hit; in the whole collection about 2.6% have one here.

What do the screens show for `COc1ccc(/C=N/NC(=O)c2ccc(Cl)cc2)cc1Cn1cc(Cl)cn1`?
Scp1 inh: inactive; STEP block: inactive; rCAG binder: inactive; NadD block: inactive; LMPTP inh: inactive

What do the screens show for `NC(c1csc(NC(=O)Nc2cccc(Cl)c2)n1)c1ccccc1Cl` (centres undefined)?
STEP block: inactive; rCAG binder: 41; NadD block: inactive; LMPTP inh: inactive; rCAG binder conf: 50; DNA CAG counter: 17

Results for Nc1ccccc1Sc1ccc(C(=O)c2ccccc2C(=O)O)cc1[N+](=O)[O-] ?
Scp1 inh: inactive; STEP block: inactive; rCAG binder: 64; NadD block: inactive; LMPTP inh: inactive; rCAG binder conf: 48; DNA CAG counter: 15

How did CCCCN(C(=O)CN1CC(C)OC(C)C1)c1c(N)n(CC(C)C)c(=O)[nH]c1=O (centres undefined) do in these assays?
Scp1 inh: inactive; STEP block: inactive; rCAG binder: inactive; NadD block: inactive; LMPTP inh: inactive

Results for COc1ccc(S(=O)(=O)N2CCCCCC2)cc1NS(=O)(=O)c1cc(C(=O)O)cc(C)c1C ?
Scp1 inh: inactive; STEP block: inactive; rCAG binder: 46.6; NadD block: inactive; LMPTP inh: inactive; rCAG binder conf: inactive; DNA CAG counter: 5.9

How did OC[C@@H]1CC[C@@H]2O[C@H](CCc3ccc(-c4ccc(F)cc4)cc3)[C@H](n3cc(C4CC4)nn3)C[C@@H]2O1 do in these assays?
rCAG binder: inactive

Results for Cc1ccc(C2/C(=C(/O)c3cnn(-c4ccccc4)c3C)C(=O)C(=O)N2CCN2CCOCC2)o1 (centres undefined) ?
Scp1 inh: inactive; STEP block: inactive; rCAG binder: inactive; NadD block: inactive; LMPTP inh: inactive

Results for COc1ccc(-c2nn(-c3ccccc3)cc2C(=O)Nc2ccc(C(=O)O)cc2)cc1 ?
Scp1 inh: inactive; STEP block: inactive; rCAG binder: inactive; NadD block: inactive; LMPTP inh: inactive

How did COC(=O)[C@]12C[C@H](CC(=O)N3CCSCC3)C(=O)N(CCC3=CCCCC3)C1=C[C@H](C(C)C)O[C@@H]2C1CC1 do in these assays?
rCAG binder: inactive

What do the screens show for `COc1ccc(CCn2c(C3CCCCC3)nc3c(c(=O)c4ccccc4n3C)c2=O)cc1OC`?
Scp1 inh: inactive; STEP block: inactive; rCAG binder: inactive; NadD block: inactive; LMPTP inh: inactive

Results for C[C@H](CO)N1C[C@H](C)[C@@H](CN(C)S(=O)(=O)c2ccccc2)Oc2ccc(NS(=O)(=O)c3cn(C)cn3)cc2C1=O ?
Scp1 inh: inactive; STEP block: inactive; rCAG binder: inactive; NadD block: inactive; LMPTP inh: inactive

What do the screens show for `Cc1cccc(N2C(=O)C(O)=C(C(=O)c3cccs3)C2c2ccc(C(C)C)cc2)n1` (centres undefined)?
Scp1 inh: inactive; STEP block: inactive; rCAG binder: 48.1; NadD block: inactive; LMPTP inh: inactive; rCAG binder conf: 38.6; DNA CAG counter: 11.2

What do the screens show for `CCOC(=O)c1sc(NS(=O)(=O)c2cc(C)ccc2C)nc1C`?
Scp1 inh: inactive; STEP block: inactive; rCAG binder: 43.7; NadD block: inactive; LMPTP inh: inactive; rCAG binder conf: inactive; DNA CAG counter: 7.7

What do the screens show for `COc1cc(-c2cc(C(=O)Nc3cc(S(=O)(=O)N4CCOCC4)ccc3C)c3ccccc3n2)cc(OC)c1OC`?
Scp1 inh: inactive; STEP block: inactive; rCAG binder: inactive; NadD block: inactive; LMPTP inh: inactive

Results for Cc1ccccc1NC(=O)CN1CCN(c2nc(-c3ccccc3)cs2)CC1 ?
rCAG binder: inactive

How did O=C(Nc1cccc(-c2nc3ccccc3c(=O)o2)c1)c1ccccc1 do in these assays?
Scp1 inh: inactive; STEP block: inactive; rCAG binder: 36.1; NadD block: inactive; LMPTP inh: inactive; rCAG binder conf: inactive; DNA CAG counter: inactive

What do the screens show for `CC(C)C1Nc2c(O)cc(Cl)c([N+](=O)[O-])c2C2C=CCC21` (centres undefined)?
Scp1 inh: inactive; STEP block: inactive; rCAG binder: 37; NadD block: inactive; LMPTP inh: inactive; rCAG binder conf: inactive; DNA CAG counter: inactive

Results for Cc1cccc(NC(=O)NNC(=O)c2cc3ccccc3cc2O)c1C ?
Scp1 inh: inactive; STEP block: inactive; rCAG binder: inactive; NadD block: inactive; LMPTP inh: inactive

How did NS(=O)(=O)c1ccc(Nc2nc(-c3ccc4ccccc4c3)cs2)cc1 do in these assays?
Scp1 inh: inactive; STEP block: inactive; rCAG binder: 52.2; NadD block: inactive; LMPTP inh: inactive; rCAG binder conf: 36.3; DNA CAG counter: 19.9

Results for C/C=C\C=C\C(=O)N1CC2(CC(c3cccc(NC(=O)COc4ccc(Cl)cc4)c3)=NO2)C[C@H]1C(N)=O (some centres undefined) ?
Scp1 inh: inactive; STEP block: inactive; rCAG binder: inactive; NadD block: inactive; LMPTP inh: inactive

How did Cc1ccc2nc(NC(=O)c3ccc(NS(=O)(=O)c4cccs4)cc3)sc2c1 do in these assays?
Scp1 inh: inactive; STEP block: inactive; rCAG binder: 43.4; NadD block: inactive; LMPTP inh: inactive; rCAG binder conf: 60.6; DNA CAG counter: 22.6

How did CCOc1ccccc1-c1noc(CCC(=O)Nc2cccnc2)n1 do in these assays?
Scp1 inh: inactive; STEP block: inactive; rCAG binder: inactive; NadD block: inactive; LMPTP inh: inactive

What do the screens show for `O=C1Nc2ccc(Br)cc2/C1=C/C(=O)c1ccc2c(c1)OCO2`?
Scp1 inh: inactive; STEP block: inactive; rCAG binder: 43.6; NadD block: inactive; LMPTP inh: inactive; rCAG binder conf: inactive; DNA CAG counter: 14.5

What do the screens show for `Cc1nnc(NC(=O)CCN2C(=O)/C(=C\c3ccccc3)SC2=S)s1`?
Scp1 inh: inactive; STEP block: inactive; rCAG binder: inactive; NadD block: inactive; LMPTP inh: inactive

How did C/C(=N\NC(=O)c1cc2ccccc2cc1O)c1ccc(C)o1 do in these assays?
Scp1 inh: inactive; STEP block: inactive; rCAG binder: 43.0; NadD block: inactive; LMPTP inh: inactive; rCAG binder conf: inactive; DNA CAG counter: 6.5

How did CC(C)c1ccc(CC(=O)N2CCC2(C)C(=O)NS(=O)(=O)c2cccc(OC(F)F)c2)cc1 (centres undefined) do in these assays?
STEP block: inactive; rCAG binder: 35.1; NadD block: inactive; LMPTP inh: inactive; rCAG binder conf: inactive; DNA CAG counter: inactive

Results for O=C(Nc1ccc(C(=O)O)cc1)/C(=C\C=C\c1ccccc1)NC(=O)c1ccc(Br)cc1 ?
Scp1 inh: inactive; STEP block: inactive; rCAG binder: 72; NadD block: inactive; LMPTP inh: inactive; rCAG binder conf: 66; DNA CAG counter: 32

What do the screens show for `COC(=O)c1cc(=O)nc(NN=C2c3ccccc3-c3ccccc32)s1`?
STEP block: inactive; rCAG binder: 38; NadD block: inactive; LMPTP inh: inactive; rCAG binder conf: 94; DNA CAG counter: 77

What do the screens show for `O=[N+]([O-])c1c(Nc2ccccc2O)cc(Cl)c2nonc12`?
Scp1 inh: inactive; STEP block: inactive; rCAG binder: 41.0; NadD block: inactive; LMPTP inh: inactive; rCAG binder conf: inactive; DNA CAG counter: 9.7

How did O=C(NCc1nc2ccccc2[nH]1)C1=C[C@H](c2ccc(Br)cc2)C[C@H](OCc2ccc(CO)cc2)O1 do in these assays?
Scp1 inh: inactive; STEP block: inactive; rCAG binder: inactive; NadD block: inactive; LMPTP inh: inactive
